Screening data: PubChem BioAssay, Johns Hopkins Ion Channel Center
RGS4 inh: human RGS4 inhibition. P49798. HEK293 M3R/RGS4 inducible, Fluo-4 calcium flux; active compounds read high; triggered by carbachol at its EC20. B-score at 10 µM. hit rate 0.45% among 310,000;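 active = B-score, a plate-corrected calcium signal, over three deviations above library mean, with baseline fluorescence within five deviations of library mean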;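 also: RGS4 expression induced by doxycycline in cells with stable M3 receptor; B-score is computed from the integrated fluorescence ratio over baseline after carbachol; higher B-score means a larger calcium signal and so more RGS4 inhibition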
MrgX1 ag: human MrgX1 receptor agonism, primary screen; hit rate 0.44% among 310,000; MrgX1-HEK293 cells, Fluo-4 calcium fluorescence, agonist mode; active compounds read high; B-score at 10 µM; Q96LB2;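 active = calcium response B-score plate-corrected fluorescence ratio at least 3 library SD, with starting fluorescence B-score inside 5 SD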
Target sequence (Q96LB2 whole entry, looked up): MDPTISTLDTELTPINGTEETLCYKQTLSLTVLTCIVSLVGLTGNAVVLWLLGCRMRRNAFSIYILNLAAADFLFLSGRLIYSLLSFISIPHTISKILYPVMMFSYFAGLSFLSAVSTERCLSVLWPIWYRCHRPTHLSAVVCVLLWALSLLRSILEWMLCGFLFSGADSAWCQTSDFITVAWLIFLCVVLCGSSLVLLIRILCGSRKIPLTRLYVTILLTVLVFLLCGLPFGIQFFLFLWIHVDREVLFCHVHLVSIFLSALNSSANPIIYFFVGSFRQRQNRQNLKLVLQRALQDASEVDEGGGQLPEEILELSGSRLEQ
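Test system: Stable human MrgX1 HEK293 cell line | Schedule: Overnight plating before 1 h dye loading | Read-out basis: Baseline-normalised fluorescence change ratio, B-scored | Detection: Kinetic calcium dye fluorescence, Fluo-4 NW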
RGS4 pot: potentiators or activators of RGS4. HEK293 M3R/inducible RGS4, carbachol calcium flux Fluo4; active compounds read low. B-score at 10 µM. hit rate 0.92% among 310,000. AID 463111;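 active = B-score of the integrated calcium signal more than 4 SD below the library mean, with starting fluorescence not abnormally high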;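 also: negative B-score means reduced calcium response which marks RGS4 activation or potentiation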
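Assay system: HEK293 FlpIn-TREx cells, stable M3R, doxycycline-inducible RGS4 / Probe or stimulus: carbachol, ECmax concentration / Times: overnight RGS4 induction, 30 min dye load 37 °C, 20 min compound RT / Signal: kinetic calcium fluorescence imaging with Fluo4-AM dye, 2 µM / Measure: Agonist-evoked peak-minus-minimum fluorescence over baseline, integrated ratio, B score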
MrgX1 allo act: human MrgX1 positive allosteric modulation, primary screen; Q96LB2; MrgX1-HEK293, Fluo-4 calcium flux, FDSS; active compounds read high; B-score at 10 µM; hit rate 0.63% among 310,000; AID 588675;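 active = plate-corrected calcium response at least 3 library SD above typical, normal starting fluorescence, not activating the receptor alone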;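 also: compound read alongside a low EC10 to EC30 dose of BAM8-22 agonist; peak minus trough fluorescence over baseline measured at the second addition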
MrgX1 antag: blocks BAM8-22 activation of human MrgX1 receptor; Q96LB2; B-score at 10 µM; AID 588676; hit rate 1.3% among 310,000; MRGX1-HEK293 calcium flux, Fluo-4, BAM8-22 antagonism; active compounds read low;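 active = calcium-response B-score plate-corrected more than 3 library SD below zero, starting fluorescence within 5 deviations, no agonist response on first addition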;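 also: peak minus trough fluorescence over baseline after final BAM8-22 challenge near maximal dose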
Large screens that a line does not name were inactive. Hits are enriched below; roughly 3.5% of the tested compounds scored in any of these assays.

COc1cc(/C=N/Nc2nc(=O)[nH]nc2C)ccc1O	none
CCOc1ccc(CCNC(=O)c2ccc(CS(=O)Cc3cccc(Cl)c3)o2)cc1 (stereo unspecified)	RGS4 pot -9.4
CCOC(=O)Cc1csc(NC(=O)CSc2ncnc3c2cnn3-c2ccccc2Cl)n1	none (no result: MrgX1 ag, MrgX1 allo act, MrgX1 antag)
CCOc1ccc(Nc2nc(NCC3CCCO3)c3ccccc3n2)cc1 (stereo unspecified)	RGS4 pot -7.2, MrgX1 antag -5.9
O=[N+]([O-])c1ccc2nc(-c3ccc(Cl)cc3)[nH]c2c1	MrgX1 antag -5.8
O=C(N/N=C/c1c(O)ccc2ccccc12)c1ccc(Br)o1	MrgX1 antag -5
CC(C)(C)c1ccc(C(=O)NCC(=O)N2CCC3(CC2)NCCc2[nH]cnc23)cc1	none
O=C(O)CSc1c2c(nc3cc(C(=O)Nc4ccc(F)c(Cl)c4)ccc13)CCCC2	none
C[N+]1(CC(=O)OC2CCCCCCCCCCC2)CCCC1	RGS4 pot -7.2
O=S(=O)(Cc1ccccc1)Nc1ccccc1	none
COc1ccc2noc3c2c1C(=O)c1ccccc1-3	RGS4 pot -7.2
CC(C)(C)OC(=O)NCCCCCNC(=O)c1[nH]cnc1C(=O)N[C@@H](Cc1ccccc1)C(=O)OCc1ccccc1	RGS4 pot -7.5
CN1/C(=C/C2CC(=O)N(c3cccc4ccccc34)C2=O)C(C)(C)c2ccccc21 (stereo unspecified)	none
COc1cccc(NC(=O)/C=C/c2ccco2)c1	none
COc1ccccc1NC(=O)Nc1nc(CC(=O)N2CCN(c3ccccc3F)CC2)cs1	RGS4 pot -7.1
Cc1nn(-c2ccccc2)c(C)c1C(=O)OCc1ccc(C#N)cc1	none
Cc1cc(NCCN2CCOCC2)n2c(nc3ccccc32)c1C#N	none
Cc1ccc2c(C(=O)CCl)c(C)[nH]c2c1	MrgX1 allo act 8.16
CCN=c1scc(-c2ccccc2)n1/N=C/c1ccccn1	MrgX1 allo act 12
CCOc1c(OC(C)=O)ccc(/C=C2\N=C(SCC)SC2=O)c1[N+](=O)[O-]	RGS4 pot -7.1
Cc1cccc(C)c1OCC(=O)NNC(=S)NC(=O)C1CC1	MrgX1 ag 63
CCOc1ccccc1CNS(=O)(=O)c1cc(-c2cc(C)no2)ccc1OC	none
CC(=O)N=c1sc2ccccc2n1C	none
O=C(O)c1cc([N+](=O)[O-])ccc1N1CCC(Cc2ccccc2)CC1	MrgX1 ag 40
CN(C)c1ccc(/C=C(\C#N)C(=O)Nc2nc3c(s2)CCN(Cc2ccccc2)C3)cc1	MrgX1 ag 49.6
CC(C)n1nc(C(=O)Nc2nnc(SCc3c(Cl)cccc3Cl)s2)c2ccccc2c1=O	MrgX1 antag -6.2
CCCCN(CCCNC(=O)c1c(C)cc(=O)oc1C)c1ccccc1	MrgX1 antag -7.9
CCCCc1ccc(N=N/C(C(=O)Nc2ccccc2OC)=C(/C)O)cc1	MrgX1 antag -9.1
Brc1ccc(/C=N/Nc2ccc3ccccc3n2)cc1	none
C/C(CC(=O)N(C(C)C)C(C)C)=N\NC(=O)c1ccccc1Br	none
O=C1Nc2ccc(Br)cc2/C1=C/c1ccc(C(=O)O)cc1	RGS4 inh 8.01
Cc1ccc(C)c(C(=O)COC(=O)CCCC(=O)Nc2cc(C(F)(F)F)ccc2Cl)c1	MrgX1 antag -7
COCCNC(=O)C(c1ccc(F)cc1)N(C(=O)CCC(=O)Nc1nccs1)c1ccc(C)cc1 (stereo unspecified)	none
Cc1ccc(COn2c(-c3ccc(Cl)cc3Cl)nc3ncccc32)cc1	RGS4 pot -8.65
CCC(C)(C)NC(=O)CN(C(=O)c1csnn1)c1ccccc1-c1ccccc1	none
CC(=O)Nc1ccc(NC(=O)CN(C)S(=O)(=O)c2ccc3c(c2)CCC(=O)N3)cc1	none
Cc1c(Cc2ccccc2)sc(/N=C/c2c(O)ccc3ccccc23)c1C(N)=O	MrgX1 antag -7.6
COc1cccc2c1OCC(C(=O)OCc1cccnc1)=C2	MrgX1 ag 29
CCOC(=O)c1ccc(S(=O)(=O)NNC(=O)c2cccc(N(C)C)c2)cc1	MrgX1 allo act 7.1
CCOc1ccc(-c2[nH]ncc2-c2ccc(Cl)cc2)c(O)c1	MrgX1 allo act 13, MrgX1 antag -13
Cc1ccc(-c2cc(C(F)F)n3ncc(C(=O)N4CCc5ccccc54)c3n2)cc1	none
